Results taken from ChEMBL document CHEMBL5036324 (J Med Chem, 2021).
The source made the active and inactive calls. The rule behind the calls is not given here.

Tests used:
[1] = molecular target: T1, TLR7 and TLR8 (Homo sapiens) (UniProt Q9NYK1+Q9NR97); assay: Agonist activity at human TLR7/8 expressed in human PBMC cells assessed as induction of G-CSF production by measuring concentration required to induce maximal response incubated for 12 hrs by multiplexed immunoassay; assay type: cell-based; details: filed as agonist
Method in brief: (§1)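 Healthy-volunteer PBMCs from a single donor were isolated by Ficoll−Hypaque gradient and plated at 2.0 × 10⁶ cells/mL. They were stimulated for 12 h with escalating compound concentrations. Supernatants were assayed in duplicate on a 41-analyte magnetic bead cytokine/chemokine panel read by Luminex. EC_max is the concentration giving maximal cytokine induction.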

[2] = molecular target: T1, TLR7 and TLR8 (Homo sapiens); assay: Agonist activity at human TLR7/8 expressed in human PBMC cells assessed as induction of IL-12p40 production by measuring concentration required to induce maximal response incubated for 12 hrs by multiplexed immunoassay; assay type: cell-based; details: filed as agonist; method in brief: as §1
[3] = Toxicity in BALB/c mouse implanted with mouse CT26 cells assessed as decrease in body weight at 1.2 g, ip administered on day 4 in combination with anti-PD-1 antibodies; assay type: organism-based; details: in vivo
Method in brief: (§2)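 CT26 cells were grown in DMEM with 10% FBS at 37 °C, 5% CO2, and implanted subcutaneously in BALB/c mice. At a mean tumor volume of 100 mm³, mice were randomized (n = 5 per group). The TLR7/8 agonist was given ip at 25 μg once weekly, with or without anti-PD-1 antibody at 200 μg ip twice weekly. Body weight was tracked over time.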

CT26 [4] = assay: Antitumor immunity against mouse CT26 cells implanted in BALB/c mouse assessed as increase in M1 to M2 like TAM ratio at 25 ug, ip administered once a week for 23 days by flow cytometry analysis; assay type: functional, organism-based; details: dose 25.0 µg, time 23.0 day
Method in brief: (§3)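 CT26-bearing BALB/c mice (n = 5) were treated ip once weekly with agonist, alone or with anti-PD-1 (200 μg, twice weekly). Tumours were harvested 23 days after implantation, enzymatically and mechanically dissociated into single cells, and stained for surface markers plus intracellular FoxP3 after fixation/permeabilisation. Cells were gated within CD45⁺ for CD11c⁺ DCs, CD11b⁺F4/80⁺MHCII⁺ (M1), CD206⁺ (M2), CD3/CD4/CD8, and CD4⁺CD25⁺FoxP3⁺ Treg, then analysed by flow cytometry.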

[5] = molecular target: T1, TLR7 and TLR8 (Homo sapiens); assay: Agonist activity at human TLR7/8 expressed in human PBMC cells assessed as induction of MCP-1 production by measuring concentration required to induce maximal response incubated for 12 hrs by multiplexed immunoassay; assay type: cell-based; details: filed as agonist; method in brief: as §1
[6] = molecular target: T1, TLR7 and TLR8 (Homo sapiens); assay: Agonist activity at human TLR7/8 expressed in human PBMC cells assessed as induction of INF-gamma production by measuring concentration required to induce maximal response incubated for 12 hrs by multiplexed immunoassay; assay type: cell-based; details: filed as agonist; method in brief: as §1
CT26 [7] = assay: Antitumor immunity against mouse CT26 cells implanted in BALB/c mouse assessed as increase in infiltration of CD8+ T cytotoxic lymphocytes at 25 ug, ip administered once a week with anti-PD-1 antibody for 23 days by flow cytometry analysis; assay type: functional, organism-based; details: dose 25.0 µg, time 23.0 day; method in brief: as §3
[8] = molecular target: T1, TLR7 and TLR8 (Homo sapiens); assay: Agonist activity at human TLR7/8 expressed in human PBMC cells assessed as induction of IP-10 production by measuring concentration required to induce maximal response incubated for 12 hrs by multiplexed immunoassay; assay type: cell-based; details: filed as agonist; method in brief: as §1
[9] = molecular target: T1, TLR7 and TLR8 (Homo sapiens); assay: Agonist activity at human TLR7/8 expressed in human PBMC cells assessed as induction of IL-6 production by measuring concentration required to induce maximal response incubated for 12 hrs by multiplexed immunoassay; assay type: cell-based; details: filed as agonist; method in brief: as §1
[10] = Toxicity in BALB/c mouse implanted with mouse CT26 cells assessed as decrease in body weight at 0.9 g, ip administered on day 4; assay type: organism-based; details: in vivo; method in brief: as §2
CT26 [11] = assay: Antitumor activity against mouse CT26 cells implanted in BALB/c mouse assessed as tumor growth inhibition at 25 ug, ip administered once a week and measured every 3 days for 23 days relative to control; assay type: functional; details: dose 25 µg; time 23 day
Method in brief: (§4)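 Subcutaneous CT26 tumours were grown in BALB/c mice, with cells cultured in DMEM/10% FBS. At a mean tumour size of 100 mm³, mice were randomised (n = 5/group). Agonist was given ip once weekly; anti-PD-1 or IgG isotype was given ip at 200 μg twice weekly. Tumour volume (V = 1/2ab²) was measured every 3 days. Mice were euthanised at 2000 mm³.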

hERG (KCNH2) = hERG (KCNH2) (Homo sapiens, UniProt Q12809); assay: Inhibition of hERG expressed in HEK293 cells at 3 uM relative to control; assay type: cell-based; details: HEK293 cells expressing hERG
hERG (KCNH2), sequence (Q12809 whole entry): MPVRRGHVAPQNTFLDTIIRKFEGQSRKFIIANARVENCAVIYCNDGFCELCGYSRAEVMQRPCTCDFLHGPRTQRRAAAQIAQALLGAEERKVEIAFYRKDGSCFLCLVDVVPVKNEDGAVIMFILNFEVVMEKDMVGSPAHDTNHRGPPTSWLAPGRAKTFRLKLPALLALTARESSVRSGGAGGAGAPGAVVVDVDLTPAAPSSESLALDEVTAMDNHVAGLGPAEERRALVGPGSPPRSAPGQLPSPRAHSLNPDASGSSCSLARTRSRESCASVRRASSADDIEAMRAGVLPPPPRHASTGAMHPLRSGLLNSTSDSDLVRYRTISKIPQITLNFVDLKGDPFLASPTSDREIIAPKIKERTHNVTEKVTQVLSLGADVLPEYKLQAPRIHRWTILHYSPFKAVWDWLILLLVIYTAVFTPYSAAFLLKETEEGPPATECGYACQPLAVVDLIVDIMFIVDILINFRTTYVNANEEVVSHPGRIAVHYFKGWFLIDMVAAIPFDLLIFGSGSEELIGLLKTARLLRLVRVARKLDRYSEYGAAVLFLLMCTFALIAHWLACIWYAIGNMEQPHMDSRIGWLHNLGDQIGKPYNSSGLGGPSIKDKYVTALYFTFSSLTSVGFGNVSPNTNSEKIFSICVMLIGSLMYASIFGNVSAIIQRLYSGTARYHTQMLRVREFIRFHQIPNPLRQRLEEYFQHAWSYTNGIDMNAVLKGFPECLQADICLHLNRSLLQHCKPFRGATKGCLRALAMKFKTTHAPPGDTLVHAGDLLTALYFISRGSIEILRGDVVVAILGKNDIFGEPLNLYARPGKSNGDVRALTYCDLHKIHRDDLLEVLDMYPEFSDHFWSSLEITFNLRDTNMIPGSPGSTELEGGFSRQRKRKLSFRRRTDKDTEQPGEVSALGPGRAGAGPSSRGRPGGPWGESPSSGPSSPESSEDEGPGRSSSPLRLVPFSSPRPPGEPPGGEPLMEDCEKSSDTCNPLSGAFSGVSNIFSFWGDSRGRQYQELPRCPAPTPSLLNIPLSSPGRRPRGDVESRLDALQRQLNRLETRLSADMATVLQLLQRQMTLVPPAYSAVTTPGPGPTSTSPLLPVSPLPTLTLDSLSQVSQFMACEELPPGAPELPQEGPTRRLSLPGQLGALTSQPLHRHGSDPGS

CT26 [12] = assay: Antitumor immunity against mouse CT26 cells implanted in BALB/c mouse assessed as increase in Teff/Treg ratio at 25 ug, ip administered once a week with anti-PD-1 antibody for 23 days by flow cytometry analysis; assay type: functional, organism-based; details: dose 25.0 µg, time 23.0 day; method in brief: as §3
[13] = Toxicity in BALB/c mouse implanted with mouse CT26 cells assessed as decrease in body weight at 25 ug, ip administered once a week for 23 days; assay type: organism-based; details: in vivo, 552 h, dose 25 µg, time 23 day
Method in brief: (§5)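 CT26 subcutaneous tumor-bearing BALB/c mice (n = 5) were treated from 100 mm³ tumor volume. TLR7/8 agonist was given ip once weekly, alone or with anti-PD-1 antibody (200 μg ip, twice weekly). Body weight was tracked over the treatment period and reported as mean ± SEM.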

[14] = molecular target: T1, TLR7 and TLR8 (Homo sapiens); assay: Agonist activity at human TLR7/8 expressed in human PBMC cells assessed as induction of MIP-1alpha production at 0.1 to 32 ug/ml incubated for 12 hrs by multiplexed immunoassay; assay type: cell-based; details: filed as agonist, dose 0.1-32 µg/ml; method in brief: as §1
[15] = Toxicity in BALB/c mouse implanted with mouse CT26 cells assessed as decrease in body weight at 25 ug, ip administered once a week in presence of anti-PD-1 antibodies for 23 days; assay type: organism-based; details: in vivo, 552 h, dose 25 µg, time 23 day; method in brief: as §5
[16] = molecular target: T1, TLR7 and TLR8 (Homo sapiens); assay: Agonist activity at human TLR7/8 expressed in human PBMC cells assessed as induction of INF-alpha regulated IP-10 production at 0.1 to 32 ug/ml incubated for 12 hrs by multiplexed immunoassay; assay type: cell-based; details: filed as agonist, dose 0.1-32 µg/ml; method in brief: as §1
[17] = molecular target: T1, TLR7 and TLR8 (Homo sapiens); assay: Agonist activity at human TLR7/8 expressed in human PBMC cells assessed as induction of TNF-alpha production at 0.1 to 32 ug/ml incubated for 12 hrs by multiplexed immunoassay; assay type: cell-based; details: filed as agonist, dose 0.1-32 µg/ml; method in brief: as §1
[18] = Acute toxicity in BALB/c mouse assessed as mortality at 120 mg/kg, ip administered as single dose; assay type: organism-based; details: in vivo
[19] = Subacute toxicity in BALB/c mouse assessed as body weight loss at 1.73 g, ip administered as single dose; assay type: organism-based; details: in vivo
Method in brief: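 Subacute study in BALB/c mice, with treated and control groups. Body weight was recorded every day. Spleens were weighed and photographed, and tissues were examined by H&E staining.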

[20] = molecular target: T1, TLR7 and TLR8 (Homo sapiens); assay: Agonist activity at human TLR7/8 expressed in human PBMC cells assessed as induction of IL-6 production at 0.1 to 32 ug/ml incubated for 12 hrs by multiplexed immunoassay; assay type: cell-based; details: filed as agonist, dose 0.1-32 µg/ml; method in brief: as §1
[21] = molecular target: T1, TLR7 and TLR8 (Homo sapiens); assay: Agonist activity at human TLR7/8 expressed in human PBMC cells assessed as induction of IL-1beta production at 0.1 to 32 ug/ml incubated for 12 hrs by multiplexed immunoassay; assay type: cell-based; details: filed as agonist, dose 0.1-32 µg/ml; method in brief: as §1
CT26 [22] = assay: Antitumor activity against mouse CT26 cells implanted in BALB/c mouse assessed as tumor growth delay at 25 ug, ip administered once per week and measured every 3 days for 23 days; assay type: functional, organism-based; details: dose 25.0 µg, time 23.0 day; method in brief: as §4

CCCCNc1nc(N)nc2ccc(Cc3ccc(CN(C)C)cc3)nc12
ECmax [1]: 0.1 µg/mL | ECmax [2]: 0.1 µg/mL | Activity [3]: Toxic | Activity (CT26 [4]): Active | ECmax [5]: 0.1 µg/mL | ECmax [6]: 0.1 µg/mL | Activity (CT26 [7]): Active | ECmax [8]: 0.1 µg/mL | ECmax [9]: 0.1 µg/mL | Activity [10]: Toxic | TGI (CT26 [11]): >96.5% | inhibition at 3 µM (hERG (KCNH2)): 63.2% | Activity (CT26 [12]): Active

COCCNc1nc(N)nc2ccc(Cc3ccc(CN(C)C)cc3)nc12
Activity [13]: Non-Toxic | Activity [14]: Active | Activity [15]: Non-Toxic | Activity [16]: Active | Activity [17]: Active | Activity [18]: Toxic | Activity [19]: Toxic | Activity [20]: Active | Activity [21]: Active | Activity (CT26 [22]): Active
